This experiment addresses T1, Histone-lysine N-methyltransferase EHMT2 (Homo sapiens, UniProt Q96KQ7).
T1 sequence (Q96KQ7 whole entry): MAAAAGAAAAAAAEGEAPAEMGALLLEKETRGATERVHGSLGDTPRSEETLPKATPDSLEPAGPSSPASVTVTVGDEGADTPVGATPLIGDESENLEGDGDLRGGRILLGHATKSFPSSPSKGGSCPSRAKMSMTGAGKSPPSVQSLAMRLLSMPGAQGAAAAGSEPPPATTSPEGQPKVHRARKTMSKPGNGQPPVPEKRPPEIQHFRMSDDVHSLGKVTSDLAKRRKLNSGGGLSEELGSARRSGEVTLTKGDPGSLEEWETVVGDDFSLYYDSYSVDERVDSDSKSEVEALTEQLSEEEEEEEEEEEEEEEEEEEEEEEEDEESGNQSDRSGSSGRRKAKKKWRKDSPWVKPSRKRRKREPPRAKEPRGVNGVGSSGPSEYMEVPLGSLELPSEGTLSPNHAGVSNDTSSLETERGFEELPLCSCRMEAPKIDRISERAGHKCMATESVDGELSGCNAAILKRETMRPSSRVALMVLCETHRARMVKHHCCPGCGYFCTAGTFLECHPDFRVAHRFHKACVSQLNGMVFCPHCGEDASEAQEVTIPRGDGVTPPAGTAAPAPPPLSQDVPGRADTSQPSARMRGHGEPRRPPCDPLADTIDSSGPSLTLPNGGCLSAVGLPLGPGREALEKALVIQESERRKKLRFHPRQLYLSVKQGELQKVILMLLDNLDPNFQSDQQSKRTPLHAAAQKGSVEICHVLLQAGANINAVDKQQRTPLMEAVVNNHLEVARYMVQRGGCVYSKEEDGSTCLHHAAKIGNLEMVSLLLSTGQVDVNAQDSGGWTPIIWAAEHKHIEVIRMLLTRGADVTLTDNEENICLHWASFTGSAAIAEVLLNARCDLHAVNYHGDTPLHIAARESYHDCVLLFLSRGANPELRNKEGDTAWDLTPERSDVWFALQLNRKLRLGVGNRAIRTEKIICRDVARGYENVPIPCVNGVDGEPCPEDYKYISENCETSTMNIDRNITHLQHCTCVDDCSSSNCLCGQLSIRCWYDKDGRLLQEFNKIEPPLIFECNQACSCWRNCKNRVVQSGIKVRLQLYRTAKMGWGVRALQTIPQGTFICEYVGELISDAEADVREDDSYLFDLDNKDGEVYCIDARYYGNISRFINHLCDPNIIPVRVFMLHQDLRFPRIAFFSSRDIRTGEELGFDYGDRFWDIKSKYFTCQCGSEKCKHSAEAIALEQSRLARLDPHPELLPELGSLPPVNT
The experiment in a line: Inhibition of G9a (unknown origin) assessed as effect on H3K9 methylation incubated for 30 mins by Alphascreen assay. The gist of the method: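 AlphaScreen: enzyme, SAM and compound mixed in 10 mM PBS for 30 min at room temperature; acceptor beads and substrate antibody added, 30 min at room temperature, then streptavidin donor beads; read on AlphaScreen reader.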
(Alpha assays give light when donor and acceptor beads are brought close together.)

Some results are limits rather than exact numbers.

Broadly, the IC50 is the concentration needed to halve the response being measured.

As to `CN1CCN(c2cc(F)c(-c3ccc(C(=O)N(C)C)cc3)cc2Nc2ncnc(Cl)c2N)CC1`, the IC50 is greater than 100 µM.

The values are drawn from ChEMBL document CHEMBL5033998, “Discovery of DDO-2213 as a Potent and Orally Bioavailable Inhibitor of the WDR5-Mixed Lineage Leukemia 1 Protein-Protein Interaction for the Treatment of MLL Fusion Leukemia” (J Med Chem, 2021).
